# Measured values taken from ChEMBL document CHEMBL2331169, “Search for α3β₂/₃γ2 subtype selective ligands that are stable on human liver microsomes” (Bioorg Med Chem, 2013).
# System: not listed separately
# Assay: Metabolic stability in heat inactivated human liver microsomes assessed as compound remaining at 10 uM measured at 60 mins by LC-MS/MS analysis relative to control
# Assay type: ADME, Microsome
# Conditions: read-out: Stability
# How it was run: (§1)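 Control incubation with heat-inactivated human liver microsomes (0.5 mg protein/ml) in 100 mM phosphate pH 7.4, 37 °C, sampled at 0 and 60 min. Samples quenched in acetonitrile with internal standard and analysed by LC-MS/MS. Percent remaining is the peak-area ratio relative to 0 min ×100; duplicates.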
row,SMILES,"remaining at 1 h, 10 µM"
1,C#Cc1ccc2c(c1)C(c1ccccc1)=NCc1c(C(=O)O)ncn1-2,97.2%
2,C#Cc1ccc2c(c1)C(c1ccccc1F)=NCc1c(C(=O)NC)ncn1-2,108%
3,C#Cc1ccc2c(c1)C(c1ccccc1)=NCc1c(C(=O)OCC)ncn1-2,102%
4,C#Cc1ccc2c(c1)C(c1ccccn1)=NCc1c(-c3nc(C(C)C)no3)ncn1-2,91.7%
5,C#Cc1ccc2c(c1)C(c1ccccc1)=NCc1c(C(=O)NC)ncn1-2,114%

# System: not listed separately
# Assay: Metabolic stability in human liver microsomes assessed as compound remaining at 1 uM measured at 15 mins by LC-MS/MS analysis relative to control
# Assay type: ADME, Microsome
# Conditions: read-out: Stability
# How it was run: (§2)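 Pooled human liver microsomes (150 donors, 0.5 mg protein/ml) with 2.5 mM NADPH and 3.3 mM MgCl2 in 100 mM phosphate pH 7.4, 0.1% DMSO final, 37 °C, reaction started with microsomes. Aliquots quenched in cold acetonitrile with internal standard; LC-MS/MS in positive-ion ESI MRM mode. Percent remaining is analyte/internal-standard peak-area ratio versus 0 min ×100; duplicates.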
row,SMILES,"remaining at 0.25 h, 1 µM"
1,C#Cc1ccc2c(c1)C(c1ccccc1)=NCc1c(C(=O)O)ncn1-2,108%
2,C#Cc1ccc2c(c1)C(c1ccccc1F)=NCc1c(C(=O)NC)ncn1-2,97.3%
3,C#Cc1ccc2c(c1)C(c1ccccc1)=NCc1c(C(=O)OCC)ncn1-2,41.4%
4,C#Cc1ccc2c(c1)C(c1ccccn1)=NCc1c(-c3nc(C(C)C)no3)ncn1-2,97.8%
5,C#Cc1ccc2c(c1)C(c1ccccc1)=NCc1c(C(=O)NC)ncn1-2,87.3%

# System: not listed separately
# Assay: Metabolic stability in human liver microsomes assessed as compound remaining at 10 uM measured at 15 mins by LC-MS/MS analysis relative to control
# Assay type: ADME, Microsome
# Conditions: read-out: Stability
# How it was run: as §2
row,SMILES,"remaining at 0.25 h, 10 µM"
1,C#Cc1ccc2c(c1)C(c1ccccc1)=NCc1c(C(=O)O)ncn1-2,95.3%
2,C#Cc1ccc2c(c1)C(c1ccccc1F)=NCc1c(C(=O)NC)ncn1-2,96.8%
3,C#Cc1ccc2c(c1)C(c1ccccc1)=NCc1c(C(=O)OCC)ncn1-2,47.6%
4,C#Cc1ccc2c(c1)C(c1ccccn1)=NCc1c(-c3nc(C(C)C)no3)ncn1-2,106%
5,C#Cc1ccc2c(c1)C(c1ccccc1)=NCc1c(C(=O)NC)ncn1-2,107%

# Target: T1, GABA A receptor alpha-5/beta-3/gamma-2 (Rattus norvegicus) (UniProt P18508+P19969+P63079)
# Assay: Agonist activity at rat GABAA alpha5beta3gamma2 receptor expressed in Xenopus oocytes assessed as stimulation of GABA-induced chloride current at 100 nM incubated 30 secs prior to GABA induction measured after 15 mins by two-electrode voltage clamp assay relative to control
# Assay type: cell-based
# Conditions: Oocyte
# How it was run: (§3)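 Rat GABAA β3 and γ2 cDNAs plus α1, α2, α3 or α5 cDNA injected into Xenopus oocytes; follicle layers removed 36 h later. Two-electrode recording with […]-filled electrodes; oocytes perfused with Ringer (90 mM NaCl, 5 mM HEPES pH 7.4, 1 mM MgCl2, KCl, CaCl2) switched to GABA at EC3 with drug (0.1% DMSO final). Mean ± SEM, 3–4 oocytes, ≥2 batches.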
row,SMILES,Activity
1,C#Cc1ccc2c(c1)C(c1ccccc1F)=NCc1c(C(=O)NC)ncn1-2,326%
2,C#Cc1ccc2c(c1)C(c1ccccn1)=NCc1c(-c3nc(C(C)C)no3)ncn1-2,130%
3,C#Cc1ccc2c(c1)C(c1ccccc1)=NCc1c(C(=O)NC)ncn1-2,257%

# Target: T2, GABA-A receptor; alpha-1/beta-2/gamma-2 (Rattus norvegicus) (UniProt P18508+P62813+P63138)
# Assay: Agonist activity at rat GABAA alpha1beta3gamma2 receptor expressed in Xenopus oocytes assessed as stimulation of GABA-induced chloride current at 100 nM incubated 30 secs prior to GABA induction measured after 15 mins by two-electrode voltage clamp assay relative to control
# Assay type: cell-based
# Conditions: Oocyte
# How it was run: as §3
row,SMILES,Activity
1,C#Cc1ccc2c(c1)C(c1ccccc1F)=NCc1c(C(=O)NC)ncn1-2,152%
2,C#Cc1ccc2c(c1)C(c1ccccn1)=NCc1c(-c3nc(C(C)C)no3)ncn1-2,117%
3,C#Cc1ccc2c(c1)C(c1ccccc1)=NCc1c(C(=O)NC)ncn1-2,132%

# System: not listed separately
# Assay: Metabolic stability in human liver microsomes assessed as compound remaining at 1 uM measured at 30 mins by LC-MS/MS analysis relative to control
# Assay type: ADME, Microsome
# Conditions: liver microsomes, read-out: Stability
# How it was run: as §2
row,SMILES,"remaining at 0.5 h, 1 µM"
1,C#Cc1ccc2c(c1)C(c1ccccc1)=NCc1c(C(=O)O)ncn1-2,110%
2,C#Cc1ccc2c(c1)C(c1ccccc1F)=NCc1c(C(=O)NC)ncn1-2,95.9%
3,C#Cc1ccc2c(c1)C(c1ccccc1)=NCc1c(C(=O)OCC)ncn1-2,11.2%
4,C#Cc1ccc2c(c1)C(c1ccccn1)=NCc1c(-c3nc(C(C)C)no3)ncn1-2,98.7%
5,C#Cc1ccc2c(c1)C(c1ccccc1)=NCc1c(C(=O)NC)ncn1-2,37.5%

# System: not listed separately
# Assay: Metabolic stability in human liver microsomes assessed as compound remaining at 1 uM measured at 60 mins by LC-MS/MS analysis relative to control
# Assay type: ADME, Microsome
# Conditions: liver microsomes, read-out: Stability
# How it was run: as §2
row,SMILES,"remaining at 1 h, 1 µM"
1,C#Cc1ccc2c(c1)C(c1ccccc1)=NCc1c(C(=O)O)ncn1-2,111%
2,C#Cc1ccc2c(c1)C(c1ccccc1F)=NCc1c(C(=O)NC)ncn1-2,92.3%
3,C#Cc1ccc2c(c1)C(c1ccccc1)=NCc1c(C(=O)OCC)ncn1-2,1.5%
4,C#Cc1ccc2c(c1)C(c1ccccn1)=NCc1c(-c3nc(C(C)C)no3)ncn1-2,89.5%
5,C#Cc1ccc2c(c1)C(c1ccccc1)=NCc1c(C(=O)NC)ncn1-2,5.2%

# System: not listed separately
# Assay: Metabolic stability in heat inactivated human liver microsomes assessed as compound remaining at 1 uM measured at 60 mins by LC-MS/MS analysis relative to control
# Assay type: ADME, Microsome
# Conditions: heat-inactivated liver microsomes, read-out: Stability
# How it was run: as §1
row,SMILES,"remaining at 1 h, 1 µM"
1,C#Cc1ccc2c(c1)C(c1ccccc1)=NCc1c(C(=O)O)ncn1-2,106%
2,C#Cc1ccc2c(c1)C(c1ccccc1F)=NCc1c(C(=O)NC)ncn1-2,116%
3,C#Cc1ccc2c(c1)C(c1ccccc1)=NCc1c(C(=O)OCC)ncn1-2,107%
4,C#Cc1ccc2c(c1)C(c1ccccn1)=NCc1c(-c3nc(C(C)C)no3)ncn1-2,113%
5,C#Cc1ccc2c(c1)C(c1ccccc1)=NCc1c(C(=O)NC)ncn1-2,114%

# System: not listed separately
# Assay: Metabolic stability in human liver microsomes assessed as compound remaining at 10 uM measured at 60 mins by LC-MS/MS analysis relative to control
# Assay type: ADME, Microsome
# Conditions: read-out: Stability
# How it was run: as §2
row,SMILES,"remaining at 1 h, 10 µM"
1,C#Cc1ccc2c(c1)C(c1ccccc1)=NCc1c(C(=O)O)ncn1-2,94.8%
2,C#Cc1ccc2c(c1)C(c1ccccc1F)=NCc1c(C(=O)NC)ncn1-2,103%
3,C#Cc1ccc2c(c1)C(c1ccccc1)=NCc1c(C(=O)OCC)ncn1-2,1.7%
4,C#Cc1ccc2c(c1)C(c1ccccn1)=NCc1c(-c3nc(C(C)C)no3)ncn1-2,95.1%
5,C#Cc1ccc2c(c1)C(c1ccccc1)=NCc1c(C(=O)NC)ncn1-2,82.8%

# Target: T2, GABA-A receptor; alpha-1/beta-2/gamma-2 (Rattus norvegicus)
# Assay: Agonist activity at rat GABAA alpha1beta3gamma2 receptor expressed in Xenopus oocytes assessed as stimulation of GABA-induced chloride current at 1 uM incubated 30 secs prior to GABA induction measured after 15 mins by two-electrode voltage clamp assay relative to control
# Assay type: cell-based
# Conditions: Oocyte
# How it was run: as §3
row,SMILES,Activity
1,C#Cc1ccc2c(c1)C(c1ccccc1F)=NCc1c(C(=O)NC)ncn1-2,201%
2,C#Cc1ccc2c(c1)C(c1ccccn1)=NCc1c(-c3nc(C(C)C)no3)ncn1-2,178%
3,C#Cc1ccc2c(c1)C(c1ccccc1)=NCc1c(C(=O)NC)ncn1-2,192%

# System: not listed separately
# Assay: Metabolic stability in human liver microsomes assessed as compound remaining at 10 uM measured at 30 mins by LC-MS/MS analysis relative to control
# Assay type: ADME, Microsome
# Conditions: read-out: Stability
# How it was run: as §2
row,SMILES,"remaining at 0.5 h, 10 µM"
1,C#Cc1ccc2c(c1)C(c1ccccc1)=NCc1c(C(=O)O)ncn1-2,94.8%
2,C#Cc1ccc2c(c1)C(c1ccccc1F)=NCc1c(C(=O)NC)ncn1-2,103%
3,C#Cc1ccc2c(c1)C(c1ccccc1)=NCc1c(C(=O)OCC)ncn1-2,13.9%
4,C#Cc1ccc2c(c1)C(c1ccccn1)=NCc1c(-c3nc(C(C)C)no3)ncn1-2,99.3%
5,C#Cc1ccc2c(c1)C(c1ccccc1)=NCc1c(C(=O)NC)ncn1-2,104%

# Target: T3, GABA A receptor alpha-2/beta-2/gamma-2 (Rattus norvegicus) (UniProt P18508+P23576+P63138)
# Assay: Agonist activity at rat GABAA alpha2beta3gamma2 receptor expressed in Xenopus oocytes assessed as stimulation of GABA-induced chloride current at 1 uM incubated 30 secs prior to GABA induction measured after 15 mins by two-electrode voltage clamp assay relative to control
# Assay type: cell-based
# Conditions: Oocyte
# How it was run: as §3
row,SMILES,Activity
1,C#Cc1ccc2c(c1)C(c1ccccc1F)=NCc1c(C(=O)NC)ncn1-2,287%
2,C#Cc1ccc2c(c1)C(c1ccccn1)=NCc1c(-c3nc(C(C)C)no3)ncn1-2,236%
3,C#Cc1ccc2c(c1)C(c1ccccc1)=NCc1c(C(=O)NC)ncn1-2,287%

# Target: T1, GABA A receptor alpha-5/beta-3/gamma-2 (Rattus norvegicus)
# Assay: Agonist activity at rat GABAA alpha5beta3gamma2 receptor expressed in Xenopus oocytes assessed as stimulation of GABA-induced chloride current at 1 uM incubated 30 secs prior to GABA induction measured after 15 mins by two-electrode voltage clamp assay relative to control
# Assay type: cell-based
# Conditions: Oocyte
# How it was run: as §3
row,SMILES,Activity
1,C#Cc1ccc2c(c1)C(c1ccccc1F)=NCc1c(C(=O)NC)ncn1-2,361%
2,C#Cc1ccc2c(c1)C(c1ccccn1)=NCc1c(-c3nc(C(C)C)no3)ncn1-2,252%
3,C#Cc1ccc2c(c1)C(c1ccccc1)=NCc1c(C(=O)NC)ncn1-2,307%

# Target: T3, GABA A receptor alpha-2/beta-2/gamma-2 (Rattus norvegicus)
# Assay: Agonist activity at rat GABAA alpha2beta3gamma2 receptor expressed in Xenopus oocytes assessed as stimulation of GABA-induced chloride current at 100 nM incubated 30 secs prior to GABA induction measured after 15 mins by two-electrode voltage clamp assay relative to control
# Assay type: cell-based
# Conditions: Oocyte
# How it was run: as §3
row,SMILES,Activity
1,C#Cc1ccc2c(c1)C(c1ccccc1F)=NCc1c(C(=O)NC)ncn1-2,241%
2,C#Cc1ccc2c(c1)C(c1ccccn1)=NCc1c(-c3nc(C(C)C)no3)ncn1-2,139%
3,C#Cc1ccc2c(c1)C(c1ccccc1)=NCc1c(C(=O)NC)ncn1-2,211%

# Target: Gamma-aminobutyric acid receptor subunit alpha-3 (Rattus norvegicus) (UniProt P20236)
# Sequence (P20236 whole entry): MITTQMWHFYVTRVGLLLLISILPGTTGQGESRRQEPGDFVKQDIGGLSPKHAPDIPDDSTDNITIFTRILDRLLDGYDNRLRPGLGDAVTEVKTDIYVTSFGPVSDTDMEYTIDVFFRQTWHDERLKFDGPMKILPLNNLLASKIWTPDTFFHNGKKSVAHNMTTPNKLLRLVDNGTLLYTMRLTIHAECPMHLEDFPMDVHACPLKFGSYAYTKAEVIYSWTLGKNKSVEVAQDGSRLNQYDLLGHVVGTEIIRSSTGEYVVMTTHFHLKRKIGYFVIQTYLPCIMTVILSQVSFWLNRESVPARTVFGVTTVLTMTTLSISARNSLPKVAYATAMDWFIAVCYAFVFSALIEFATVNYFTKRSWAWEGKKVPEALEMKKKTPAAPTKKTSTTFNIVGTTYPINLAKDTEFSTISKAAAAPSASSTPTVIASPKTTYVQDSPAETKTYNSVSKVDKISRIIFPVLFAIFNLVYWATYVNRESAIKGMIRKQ
# Assay: Agonist activity at rat GABAA alpha3beta3gamma2 receptor expressed in Xenopus oocytes assessed as stimulation of GABA-induced chloride current at 1 uM incubated 30 secs prior to GABA induction measured after 15 mins by two-electrode voltage clamp assay relative to control
# Assay type: cell-based
# Conditions: Oocyte
# How it was run: as §3
row,SMILES,Activity
1,C#Cc1ccc2c(c1)C(c1ccccc1F)=NCc1c(C(=O)NC)ncn1-2,485%
2,C#Cc1ccc2c(c1)C(c1ccccn1)=NCc1c(-c3nc(C(C)C)no3)ncn1-2,375%
3,C#Cc1ccc2c(c1)C(c1ccccc1)=NCc1c(C(=O)NC)ncn1-2,831%

# Target: Gamma-aminobutyric acid receptor subunit alpha-3 (Rattus norvegicus) (UniProt P20236)
# Assay: Agonist activity at rat GABAA alpha3beta3gamma2 receptor expressed in Xenopus oocytes assessed as stimulation of GABA-induced chloride current at 100 nM incubated 30 secs prior to GABA induction measured after 15 mins by two-electrode voltage clamp assay relative to control
# Assay type: cell-based
# Conditions: Oocyte
# How it was run: as §3
row,SMILES,Activity
1,C#Cc1ccc2c(c1)C(c1ccccc1F)=NCc1c(C(=O)NC)ncn1-2,349%
2,C#Cc1ccc2c(c1)C(c1ccccn1)=NCc1c(-c3nc(C(C)C)no3)ncn1-2,143%
3,C#Cc1ccc2c(c1)C(c1ccccc1)=NCc1c(C(=O)NC)ncn1-2,412%
